A selection: hits, their analogues and other compounds. The true share with any hit is near 3.9%.
Pf gametocyte – P. falciparum stage V gametocyte viability inhibition | AID 743093 | inhibition, % at 10.9 µM | 150,000 compounds, 0.065% hits | P. falciparum stage V gametocytes, ATP luminescence, 24 h;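 active = inhibition above the mean plus 3 SD of compounds within the control limits, set per campaign, cut at about 38% in these data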;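 note: 0% = DMSO wells and 100% = medium only without gametocytes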
NF-kB expr up – compounds increasing NF-kB expression in human neuronal cells; fold change at 12.5 µM; 190,000 compounds, 1.6% hits; NF-kB reporter expression; hits give high values; in the data active = fold change above about 3.3
STAT1 inh – STAT1 signaling inhibition. NIH 3T3 STAT1-luciferase reporter, IFN-gamma, luminescence. AID 920. 200,000 compounds, 0.35% hits. inhibition, % at 5.5 µM;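 active = inhibition above a set limit, the mean inhibition across all tested compounds plus 3 SD, cut at about 34% in these data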;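 note: 0% = IFN-gamma with DMSO and 100% = IFN-gamma with 300 µM nifuroxazide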
STAT3 activator – activators of IL-6 induced STAT3 signaling. activation (% of control), % at 5.6 µM. U3A cells, IL-6 STAT3-luciferase reporter, luminescence; 100% = signal with IL-6 EC80 alone. 190,000 compounds, 0.91% hits;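 active = activation above the screen-wide mean of compound activation plus 3 SD, cut at about 130% in these data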;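 note: 0% = background luminescence of wells with medium and substrate only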
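Material: STAT1-lacking human U3A cells, STAT3 luciferase reporter | Benchmarks: IL-6-only wells as 100% reference | Probe or stimulus: IL-6 (33 ng/mL) | Timing: Compound 1 h, then IL-6 6 h at 37 °C | Detection: Luminescence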
STAT1 activator – STAT1 signaling activation; NIH 3T3 STAT1-luciferase reporter, IFN-gamma, luminescence; 100% = IFN-gamma alone, no compound; activation (% of control), % at 5.5 µM; 200,000 compounds, 2.6% hits; AID 932;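 active = activation above the screen-wide mean activation plus 3 SD, cut at about 130% in these data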;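 note: raw ratio to IFN-gamma control signal so 100% means no change and 0% no light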
APP 5'UTR act – activates APP 5'UTR luciferase reporter; 190,000 compounds, 1% hits; AID 1276; activation, % at 2 µM; SH-SY5Y APP 5'UTR luciferase reporter, luminescence; zero percent = DMSO vehicle wells;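 active = activation above a set limit, based on mean plus 3 SD of controls, cut at about 140% in these data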
Active calls of the source: *; · = no result given.

SMILES	Pf gametocyte	NF-kB expr up	STAT1 inh	STAT3 activator	STAT1 activator	APP 5'UTR act
OCC[C@H]1C[C@H](O)[C@@H](O)[C@]2(Cc3ccccc3CCO2)O1	17.0	·	·	·	·	·
O=C1CN(C(=O)COC(=O)c2ccc[n+]([O-])c2)c2ccccc2N1	25.4	1.02	-5.2	104.1	104.8	-20.9
CN(c1ccccc1C(=O)NCc1ccccc1Cl)S(=O)(=O)c1ccccc1	23.4	·	·	·	·	·
COc1ccc(-n2c(C)cc(C(=O)Cn3nc(C(=O)O)c4ccccc4c3=O)c2C)cc1	-5.0	1.11	-5.5	108.0	104.9	1.0
CCCCC(=O)Nc1ccc(C(=O)N(CC)c2ccccc2C)cc1	22.0	1	4.1	104.9	96.4	-1.9
O=C(O)/C(=C\c1ccccc1)c1ccc2ccccc2c1	-10.9	·	·	·	·	·
CC(NC(=O)CN1CCc2ccccc21)c1ccccc1 (stereo not given)	·	1.26	8.8	102.2	92.2	13.7
COc1ccc(-c2nnc(N(C)C(=O)C3CCOC3)s2)cc1 (stereo not given)	·	2.36	-14.7	89.7	108.5	157.4*
Cc1nn(-c2nc3ccccc3s2)c(C)c1Oc1ccccc1O	·	2.59	4.7	122.8	94.6	184.4*
O=C(Nc1ccccc1)C1CCOC1=O (stereo not given)	9.0	·	·	·	·	·
CCc1nnc(NC(=O)c2cccc(OC)c2)s1	13.7	2.71	-39.9	86.4	137.2*	101.3
CC(C)CC(=O)Nc1ccc2oc(-c3cccnc3)nc2c1	·	2.09	-25.7	96.2	123.5	50.4
N#Cc1ccc(N2Cc3ccccc3C2=NC(=O)c2cccnc2Cl)cc1	2.1	5.05*	-8.4	90.9	107.3	2.3
CCCCC(=O)N/N=C/c1sccc1C	-5.2	1.24	-10.0	96.4	108.9	3.6
CCN1/C(=C\C(=S)Nc2ccccc2)Sc2ccccc21	-26.1	2.21	-49.9	105.1	143.9*	63.2
CC(/C=C/c1ccc(O)cc1)=N/O	-9.4	2.26	4.7	94.5	95.6	-0.7
CCC(C)[C@H](NC(=O)Nc1ccc(C)cc1C)C(=O)O (stereo not given in full)	10.9	·	·	·	·	·
O=c1[nH]c(-c2ccccc2)nnc1-c1ccccc1	-7.0	·	·	·	·	·
O=C(CNS(=O)(=O)c1cccc(Cl)c1)Nc1ccc(-c2nc3ccccc3s2)cc1	3.2	1.94	-50.6	100.5	145.2*	129.1
CCCNC(=O)C(C)n1c2ccccc2c2nc(=O)cc(C)n21 (stereo not given)	·	1.04	4.8	99.9	95.7	2.5
CCOc1ccc(S(=O)(=O)Nc2cc(SCC(=O)O)c(O)c3ccccc23)cc1	13.1	·	·	·	·	·
c1ccc(-c2noc(-c3ccco3)n2)nc1	·	2.09	-38.6	78.9	136.8*	192.1*
CC(=O)N/C(=C/c1ccc(OS(=O)(=O)c2ccc(C)cc2)cc1)C(=O)Nc1ccc(C(=O)O)cc1	7.2	·	·	·	·	·
Cc1ccc(OCCn2cnc3c(N)ncnc32)cc1	·	2.11	-32.0	80.6	129.2*	-4.3
O=C(NC(=S)Nc1ccc2c(c1)OCCO2)c1ccccc1F	·	7.37*	-57.6	97.5	149.2*	159.2*
SMILES	Pf gametocyte	NF-kB expr up	STAT1 inh	STAT3 activator	STAT1 activator	APP 5'UTR act
O=S(=O)(Nc1nc2c(s1)CCCC2)c1ccc(F)cc1	·	0.63	-6.0	101.7	105.5	-6.5
O=C1NC2(CCCC2)Oc2ccccc21	2.7	3.47*	3.8	101.2	95.4	23.1
Cc1ccc2nc(-c3sc4nc(C)cc(C)c4c3N)[nH]c2c1	-31.2	2.81	-34.1	140.2*	131.3*	170.1*
Cc1ccc(N=Nc2c(C)[nH]n(C(N)=S)c2=O)cc1C	-28.3	4.77*	-14.5	120.3	113.0	96.1
CCOC(=O)C(Nc1ccc2ccccc2c1)C(=O)OCC	20.3	0.81	6.4	135.5*	94.3	17.4
NC(=O)C1CCN(c2nc(-c3ccc4c(c3)OCCO4)cs2)CC1	-8.2	·	·	·	·	·
C=CCOc1c(CNc2cccc(C(=O)O)c2)cccc1OC	·	1.94	-48.9	119.2	145.0*	55.6
Fc1cccc2sc(Nc3nnc(-c4ccco4)o3)nc12	·	2	-34.8	111.9	132.3*	45.7
Cc1nnc(NC(=O)c2ccc(S(=O)(=O)C(F)F)cc2)s1	-24.3	·	·	·	·	·
CC(C)(CO)NCC#Cc1ccccc1	-21.4	·	-1.5	103.9	101.8	-2.9
Cc1ccc(C2NC(=O)c3c(sc4c3CCN(C)C4)N2)s1 (stereo not given)	·	1.21	-41.9	109.5	138.1*	10.3
C=CCc1ccc(OCCn2cccc2C=O)c(OC)c1	·	1.73	-52.7	98.3	147.4*	40.3
Cc1oc2cc3c(C(=O)N4CCCCC4)c(C)oc3cc2c1C(=O)N1CCCCC1	·	0.88	-42.8	132.5	139.1*	71.4
COc1ccccc1N1CCN(C(=O)c2ccc3[nH]c4c(c3c2)CC(C)CC4)CC1 (stereo not given)	17.2	0.77	9.0	104.5	92.0	-13.0
COc1ccc(-c2nnc(N(C)C(=O)C3CCCO3)s2)cc1 (stereo not given)	·	2.64	-23.7	94.7	121.4	54.6
COc1ccc(-c2csc(Nc3cccnc3)n2)cc1	·	2.39	-46.9	101.1	134.4*	43.5
CC(=O)Nc1ccc(-c2nc3c(C)cccc3[nH]2)cc1	·	3.82*	-31.9	118.2	129.5*	169.4*
Cc1ccc(C(=O)COC(=O)c2cccs2)cc1	2.3	7.5*	24.7	64.5	77.2	198.4*
COCCCN1C(=O)CS/C1=N\S(=O)(=O)c1ccccc1	0.9	·	·	·	·	·
CN(/N=C/c1ccc([N+](=O)[O-])o1)c1ccccc1	-13.1	1.55	-37.4	87.2	135.0*	20.3
CCOC(=O)c1nc(NNC(C)=O)sc1C	14.7	1.11	-0.3	94.3	99.0	13.2
Cc1cc(Cl)ccc1OCC(=O)N/N=C1\CC2C=CCC12 (stereo not given)	18.6	1.41	-0.9	99.6	100.8	1.9
CCc1ccc(OCCSc2nc3ccccc3n2CC(=O)O)cc1	0.4	·	·	·	·	·
COc1ccc(CN2CCC(C)CC2)cc1OCc1ccccc1	-9.4	·	·	·	·	·
O=C(Nc1ccon1)c1cc2c(s1)CCCCCC2	·	2.98	-50.0	108.4	141.2*	124.3
SMILES	Pf gametocyte	NF-kB expr up	STAT1 inh	STAT3 activator	STAT1 activator	APP 5'UTR act
O=C(O)C1CC=CCC1C(=O)Nc1ccccc1 (stereo not given)	6.8	1.13	-5.1	93.5	104.7	14.6
O=S(=O)(c1ccccc1)c1cnc(-c2ccccc2)nc1N1CCCC1	·	1.63	-51.4	89.8	145.8*	-13.0
[O-][n+]1c2ccccc2cc2ccccc21	-39.1	·	·	·	·	·
Cc1ccc(NC(=O)CCSc2ccccn2)cc1	13.7	3	-47.9	92.0	142.0*	80.8
Cc1cc(N2CCCCC2)n2ncc(-c3ccccc3)c2n1	-4.5	1.19	-12.1	63.0	111.0	217.4*
CC1CC(C)CN(c2ncnc3c2cnn3-c2ccc(Cl)cc2)C1 (stereo not given)	·	0.87	-17.7	101.1	117.5	233.0*
COc1ccc(OCc2cccc(C(=O)Nn3cc([N+](=O)[O-])cn3)c2)cc1	·	7.4*	87.5*	61.0	20.9	25.1
CNc1nc(C)c(C(=O)OCc2ccccc2)s1	·	4.95*	-17.1	101.2	115.9	28.0
